Values joined by “and” are separate entries in the source; they are usually repeats but may differ in a detail not shown here. Equal values may be shown once.
Legend:
[1] = molecular target: T1, Solute carrier family 15 member 1 (Homo sapiens, UniProt P46059); test: TP_TRANSPORTER: inhibition of Gly-Sar uptake (pH6.0) in Caco-2 cells; type: functional, cell-based
T1 sequence (P46059 whole entry): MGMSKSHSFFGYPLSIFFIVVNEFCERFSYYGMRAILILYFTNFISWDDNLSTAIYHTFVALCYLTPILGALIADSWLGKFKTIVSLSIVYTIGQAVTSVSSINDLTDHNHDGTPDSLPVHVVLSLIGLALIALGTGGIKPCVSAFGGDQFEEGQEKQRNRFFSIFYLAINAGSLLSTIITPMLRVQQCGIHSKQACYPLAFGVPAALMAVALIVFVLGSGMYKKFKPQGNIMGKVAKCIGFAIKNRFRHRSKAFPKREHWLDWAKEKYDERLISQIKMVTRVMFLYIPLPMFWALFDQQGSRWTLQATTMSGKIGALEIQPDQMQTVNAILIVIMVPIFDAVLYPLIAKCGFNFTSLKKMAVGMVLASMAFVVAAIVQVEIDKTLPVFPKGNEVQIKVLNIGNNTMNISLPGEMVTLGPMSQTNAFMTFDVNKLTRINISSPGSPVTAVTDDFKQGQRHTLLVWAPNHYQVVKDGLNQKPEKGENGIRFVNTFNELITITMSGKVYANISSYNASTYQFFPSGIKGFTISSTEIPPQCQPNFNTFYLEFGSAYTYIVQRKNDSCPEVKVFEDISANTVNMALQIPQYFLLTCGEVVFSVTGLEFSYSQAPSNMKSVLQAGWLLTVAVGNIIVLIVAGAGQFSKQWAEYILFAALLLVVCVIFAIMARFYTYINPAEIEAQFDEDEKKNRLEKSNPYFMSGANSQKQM

[2] = molecular target: T2, Solute carrier family 15 member 2 (Rattus norvegicus, UniProt Q63424); test: TP_TRANSPORTER: inhibition of Gly-Sar uptake (pH6.0) in SKPT cells; type: functional, cell-based
T2 sequence (Q63424 whole entry): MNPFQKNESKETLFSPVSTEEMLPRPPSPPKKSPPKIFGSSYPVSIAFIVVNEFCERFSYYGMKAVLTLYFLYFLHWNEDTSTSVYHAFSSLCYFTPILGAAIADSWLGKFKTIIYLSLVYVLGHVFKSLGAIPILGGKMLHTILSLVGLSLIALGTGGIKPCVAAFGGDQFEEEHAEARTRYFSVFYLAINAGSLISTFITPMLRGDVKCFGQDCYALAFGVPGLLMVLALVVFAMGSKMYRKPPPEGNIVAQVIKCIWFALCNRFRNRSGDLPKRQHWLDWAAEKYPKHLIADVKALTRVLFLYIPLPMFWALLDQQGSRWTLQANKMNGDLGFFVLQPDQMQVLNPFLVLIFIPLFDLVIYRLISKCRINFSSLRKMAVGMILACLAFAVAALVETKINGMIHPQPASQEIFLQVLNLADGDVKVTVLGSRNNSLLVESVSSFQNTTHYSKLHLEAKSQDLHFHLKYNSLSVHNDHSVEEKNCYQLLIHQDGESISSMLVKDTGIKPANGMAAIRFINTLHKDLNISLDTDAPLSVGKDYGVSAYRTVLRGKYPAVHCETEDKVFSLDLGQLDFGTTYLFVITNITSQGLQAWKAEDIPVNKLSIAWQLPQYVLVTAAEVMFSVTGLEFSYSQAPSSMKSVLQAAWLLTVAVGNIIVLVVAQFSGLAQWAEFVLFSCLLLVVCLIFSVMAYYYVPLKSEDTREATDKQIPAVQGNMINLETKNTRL
Method in brief: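 Rat SKPT renal proximal tubule cells were seeded and used 4 days later. Cells were given ice-cold washes, lysed and counted by scintillation, with protein by Bradford. Non-saturable uptake was taken with 10 mM Gly-Sar.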

| Compound | Ki [1] | Ki [2] |
| --- | --- | --- |
| CC1(C)S[C@@H]2[C@H](N)C(=O)N2[C@H]1C(=O)O | > 30 mM | 19 mM |
| CC(=O)OCC1=C(C(=O)O)N2C(=O)[C@@H](N)[C@H]2SC1 | > 10 mM | 4.9 mM |
| CO/N=C(\C(=O)N[C@@H]1C(=O)N2C(C(=O)[O-])=C(C[N+]3(C)CCCC3)CS[C@H]12)c1csc(N)n1 | > 30 mM | 11.4 mM |
| CC1(C)S[C@@H]2[C@H](NC(=O)[C@H](N)c3ccc(O)cc3)C(=O)N2[C@H]1C(=O)O [AMOXICILLIN] | > 10 mM | 0.43 mM |
| N[C@@H](C(=O)N[C@@H]1C(=O)N2C(C(=O)O)=C(Cl)CS[C@H]12)c1ccccc1 [CEFACLOR ANHYDROUS] | > 10 mM |  |
| CC1=C(C(=O)O)N2C(=O)[C@@H](NC(=O)[C@H](N)c3ccc(O)cc3)[C@H]2SC1 [CEFADROXIL] | 7.2 mM |  |
| Cn1nnnc1SCC1=C(C(=O)O)N2C(=O)[C@@H](NC(=O)[C@H](O)c3ccccc3)[C@H]2SC1 [CEFAMANDOLE] | 8.1 mM | 2.8 mM |
| C=CC1=C(C(=O)O)N2C(=O)[C@@H](NC(=O)/C(=N\OCC(=O)O)c3csc(N)n3)[C@H]2SC1 [CEFIXIME] | 12 mM | 2.6 mM |
| CO[C@@]1(NC(=O)CSCC#N)C(=O)N2C(C(=O)O)=C(CSc3nnnn3C)CS[C@@H]21 [CEFMETAZOLE] | 28 mM | 4.3 mM |
| CO/N=C(\C(=O)N[C@@H]1C(=O)N2C(C(=O)O)=C(CSc3nc(C)c(CC(=O)O)s3)CS[C@H]12)c1csc(N)n1 [CEFODIZIME] | 22 mM | 9 mM |
| CO/N=C(\C(=O)N[C@@H]1C(=O)N2C(C(=O)O)=C(COC(C)=O)CS[C@H]12)c1csc(N)n1 [CEFOTAXIME] | > 30 mM | 20 mM |
| CO/N=C(\C(=O)N[C@@H]1C(=O)N2C(C(=O)[O-])=C(C[n+]3cccc4c3CCC4)CS[C@H]12)c1csc(N)n1 [CEFPIROME] | > 30 mM | 9.5 mM |
| NC(=O)c1cc[n+](CC2=C(C(=O)O)N3C(=O)[C@@H](NC(=O)[C@@H](c4ccccc4)S(=O)(=O)[O-])[C@H]3SC2)cc1 [CEFSULODIN] | > 30 mM | > 30 mM |
| CC(C)(O/N=C(\C(=O)N[C@@H]1C(=O)N2C(C(=O)[O-])=C(C[n+]3ccccc3)CS[C@H]12)c1csc(N)n1)C(=O)O [CEFTAZIDIME] | > 10 mM | > 10 mM |
| Nc1nc(/C(=C/CC(=O)O)C(=O)N[C@@H]2C(=O)N3C(C(=O)O)=CCS[C@H]23)cs1 [CEFTIBUTEN] | 0.34 mM | 0.28 mM |
| CO/N=C(\C(=O)N[C@@H]1C(=O)N2C(C(=O)O)=C(CSc3nc(=O)c(=O)[nH]n3C)CS[C@H]12)c1csc(N)n1 [CEFTRIAXONE] | > 30 mM | > 20 mM |
| CO/N=C(\C(=O)N[C@@H]1C(=O)N2C(C(=O)O)=C(COC(N)=O)CS[C@H]12)c1ccco1 [CEFUROXIME] | > 5 mM and 26 mM | > 0.003 mM and 12.6 mM |
| CC1=C(C(=O)O)N2C(=O)[C@@H](NC(=O)[C@H](N)c3ccccc3)[C@H]2SC1 [CEPHALEXIN ANHYDROUS] |  | 0.075 mM |
| O=C(Cc1cccs1)N[C@@H]1C(=O)N2C(C(=O)[O-])=C(C[n+]3ccccc3)CS[C@H]12 [CEPHALORIDINE] | > 30 mM | 8.5 mM |
| CC(=O)OCC1=C(C(=O)O)N2C(=O)[C@@H](NC(=O)Cc3cccs3)[C@H]2SC1 [CEPHALOTHIN] | > 10 mM | 8.3 mM |
| CC(=O)OCC1=C(C(=O)O)N2C(=O)[C@@H](NC(=O)CSc3ccncc3)[C@H]2SC1 [CEPHAPIRIN] | > 10 mM | > 10 mM |
| CC1=C(C(=O)O)N2C(=O)[C@@H](NC(=O)[C@H](N)C3=CCC=CC3)[C@H]2SC1 [CEPHRADINE] | 9.8 mM | 0.065 mM |
| Cc1onc(-c2ccccc2Cl)c1C(=O)N[C@@H]1C(=O)N2[C@@H]1SC(C)(C)[C@@H]2C(=O)O [CLOXACILLIN] | 3 mM | 0.95 mM |
| CC1(C)S[C@@H]2[C@H](NC(=O)C3(N)CCCCC3)C(=O)N2[C@H]1C(=O)O [CYCLACILLIN] | 0.5 mM | 0.044 mM |
| Cc1onc(-c2c(Cl)cccc2Cl)c1C(=O)N[C@@H]1C(=O)N2[C@@H]1SC(C)(C)[C@@H]2C(=O)O [DICLOXACILLIN] | 7.2 mM | 0.42 mM |
| C=N[C@@H](C(=O)N[C@@H]1C(=O)N2[C@@H]1SC(C)(C)[C@@H]2C(=O)O)c1ccccc1 [METAMPICILLIN] | 12.7 mM | 0.73 mM |
| CO[C@@]1(NC(=O)C(C(=O)O)c2ccc(O)cc2)C(=O)N2C(C(=O)O)=C(CSc3nnnn3C)CO[C@@H]21 (some centres undefined) [MOXALACTAM] | 12.3 mM | 0.087 mM |
| Cc1onc(-c2ccccc2)c1C(=O)N[C@@H]1C(=O)N2[C@@H]1SC(C)(C)[C@@H]2C(=O)O [OXACILLIN] | 12 mM | 3.3 mM |
| CC1(C)S[C@@H]2[C@H](NC(=O)Cc3ccccc3)C(=O)N2[C@H]1C(=O)O [PENICILLIN G] | > 30 mM |  |

From ChEMBL document CHEMBL2074537, “Interaction of 31 beta-lactam antibiotics with the H+/peptide symporter PEPT2: analysis of affinity constants and comparison with PEPT1” (Eur J Pharm Biopharm, 2005)
